Shown is part of a subset that was picked to be rich in hits.
Lung fibro prol: antiproliferative effect on LL 47 fibroblasts – human, LL 47 cells, CellTiter-Glo luminescence, primary screen | LL 47 human lung fibroblast viability, ATP luminescence; stronger effect = lower value | viability, % at 10 µM | 1.1% of 85,000 active;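 active = viability at or below 50% in the single dose screen; inactive = viability above 50%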;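 note: compound exposure lasted 72 h before the ATP readout; 100% = median luminescence of untreated cell-only wells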
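Material: human LL 47 lung fibroblast cells; quantity: 1,150 cells/well; medium: IMEM plus 15% FBS; doses: 0.1% DMSO in all compound wells; timing: overnight attachment after seeding, then 72 h compound exposure at 37 °C; detection: CellTiter-Glo luminescence; measure: % viability of median cell-only signal; controls: cell-only wells, no compound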
PTEN del growth: growth suppression of PTEN-null HCT116, primary screen, cell-based, CellTiter-Glo | HCT116 PTEN-null viability, 60 h; stronger effect = lower value | viability, % at 10 µM | 1.2% of 140,000 active | AID 827, 2007;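 active = viability at or below a set limit, 4 SD under the median of all tested compounds, cut at about 3.7% in these data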;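 note: PTEN knockout HCT116 line with beta catenin targeted HCT116 as companion control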
HUVEC inhibit: inhibitors of HUVEC proliferation, primary screen, cell-based, 384-well. CellTiter-Glo luminescence, 72 h; stronger effect = lower value. viability, % at 10 µM (by protocol). AID 648, 2007. 1.1% of 86,000 active;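 active = viability at or below 30%; inactive = viability above 30%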;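 note: 100% = median luminescence of DMSO-only cell control wells on each plate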
bCat KO growth: primary screen for growth suppressors in beta-catenin knockout HCT116 cells (colon tumor, human); AID 818, 2007; 1.5% of 140,000 active; viability, % at 10 µM; HCT116 beta-catenin knockout viability, CellTiter-Glo, 60 h; stronger effect = lower value;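 active = viability at or under a set limit, the compound median less 4 SD, cut at about 6% in these data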;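 note: 0% = Hyamine 1622 control at 20 µM and 100% = untreated cell control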
H69AR growth 86K: proliferation blockers of H69AR lung cancer cells, primary screen, cell-based, human, 86K library; H69AR lung tumor viability, ATP luminescence, 72 h; stronger effect = lower value; viability, % at 10 µM; 6% of 85,000 active;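 active = viability at or below 40%; inactive = viability above 40%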;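 note: multidrug resistant small cell line overexpressing MRP-1 efflux transporter; 100% = mean luminescence of untreated control wells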
Starred values were filed as active, the others as inactive; nt = not tested or not shown.

SMILES | Lung fibro prol | PTEN del growth | HUVEC inhibit | bCat KO growth | H69AR growth 86K
O/N=C(\c1ccc(Cl)cc1)c1cc2ccccc2o1 | 86.1 | 43.3 | 42.7 | 37.6 | 1.9*
CCOC(=O)C1=C(c2ccccc2)OC(N)=C(C#N)C1c1cccs1 (stereo not drawn) | nt | 96.4 | nt | 91.7 | nt
Oc1c(CN2CCCCC2)cc(COCc2ccccc2)c2cccnc12 | nt | 2.2* | nt | 1.7* | nt
O=C(CCC1N=C2c3ccccc3N=C(SCc3ccc(Cl)cc3)N2C1=O)NCc1ccco1 (stereo not drawn) | 101.6 | 68.8 | 76.0 | 75.0 | 73.8
CCOC(=O)c1oc2ccccc2c1NC(=O)c1ccc(Cl)s1 | 94.5 | 80.0 | 111.5 | 89.9 | 94.9
CC(NC(=O)c1ccccc1)c1ccc(F)cc1 (stereo not drawn) | nt | 97.3 | nt | 84.7 | nt
CCN(Cc1nc2ccccc2c(=O)[nH]1)Cc1nc2cc(OC)c(OC)cc2c(=O)[nH]1 | 103.3 | 99.7 | 92.9 | 97.1 | 14.7*
Cc1ccc2[nH]c3c(N4CCc5ccccc5C4)ncnc3c2c1 | 73.9 | 10.6 | 52.2 | 7.3 | 61.1
CCOC(=O)N1CCC(Nc2c(-c3ccc(C)c(C)c3)c(=O)c2=O)CC1 | 100.3 | 94.2 | 93.6 | 102.0 | 33.5*
CCSc1ccccc1C(=O)n1nnc2ccccc21 | 86.4 | 98.3 | 80.9 | 94.8 | 12.0*
Cc1cccc2cc(-c3ccccc3)c(-c3ccccc3)c[n+]12 | nt | 12.0 | nt | 12.4 | nt
Cc1ccc(C(C)C)c(Oc2nnnn2-c2ccccc2)c1 | 87.1 | 62.1 | 84.4 | 55.5 | 30.2*
CCN(CC)c1ccc(-c2nn3c(-c4ccccc4OC)nnc3s2)cc1 | 38.5* | 2.1* | 12.3* | 3.3* | 11.7*
Cn1c(SCC(=O)N/N=C/c2ccc([N+](=O)[O-])s2)nnc1-c1ccc(Cl)cc1 | nt | 1.6* | nt | 1.9* | nt
COc1ccc(N/N=C(/N=Nc2nc(C)cc(=O)[nH]2)c2ccccc2)cc1 | 16.2* | 8.0 | 20.7* | 12.6 | 27.4*
CC1Cc2ccccc2N1C(=O)CSc1nnc2c(n1)[nH]c1ccc(F)cc12 (stereo not drawn) | 100.1 | 7.0 | 53.5 | 35.6 | 37.5*
Cn1c(N2CCCCC2)nc2c1c(=O)n(Cc1cccc(Br)c1)c(=O)n2C | 98.2 | 67.0 | 99.5 | 89.6 | 34.5*
CCN(CC(=O)Nc1ccc([N+](=O)[O-])cc1OC)CC(=O)NC(C)(C)C | nt | 101.3 | nt | 100.7 | nt
CCn1cc(C(=O)N2CCN(c3cccc(Cl)c3)CC2)c2cc(OC)c(OC)cc2c1=O | nt | 77.3 | nt | 92.8 | nt
CC(OC(=O)c1ccc(S(=O)(=O)NCc2ccco2)cc1)C(=O)Nc1ncc(Cl)cc1Cl (stereo not drawn) | nt | 97.1 | nt | 83.7 | nt
O=C(N/N=C/c1ccc([N+](=O)[O-])s1)c1ccccc1Br | 63.0 | 1.8* | 62.0 | 1.9* | 15.7*
COc1cc(CNCc2ccccn2)ccc1OCC(N)=O | nt | 101.7 | nt | 110.4 | nt
O=C(NC1CC1)c1ccc2c(c1)C1C3CCC(C3)C1C(c1ccccc1)N2 (stereo not drawn) | nt | 70.1 | nt | 81.4 | nt
COc1cccc2cc(C(=O)NCc3ccco3)c(=O)oc12 | nt | 98.4 | nt | 90.6 | nt
O=C1C(Cl)=C(N2CCCCC2)C(=O)C(Cl)=C1c1cnc(N2CCCCC2)s1 | 18.8* | 1.5* | 14.2* | 1.1* | 1.6*
SMILES | Lung fibro prol | PTEN del growth | HUVEC inhibit | bCat KO growth | H69AR growth 86K
CC(C)(C)c1ccc(S(=O)(=O)N2CCC(c3nc4ccc(Cl)cc4[nH]3)CC2)cc1 | 85.3 | 46.6 | 66.9 | 67.2 | 34.6*
Cc1ccc2c(CC(=O)Nc3ccc(N4CCN(C)CC4)cc3C)coc2c1 | 69.1 | 44.4 | 15.3* | 46.1 | 21.7*
CCC(C)(C#CCN1CCCCC1)OCCC#N (stereo not drawn) | nt | 94.1 | nt | 89.3 | nt
CCCOc1ccc([C@@H]2C3CN(C(=O)OCC)CC=C3C(C#N)=C(N)C2(C#N)C#N)cc1OC (stereo partly drawn) | 84.6 | 79.6 | 69.4 | 83.1 | 41.0
Cc1cccc(NC(=O)c2cccc(Cn3cc(Br)c([N+](=O)[O-])n3)c2)c1C | nt | 60.6 | nt | 64.2 | nt
COc1cccc(C2=CC(c3cccs3)n3nnnc3N2)c1 (stereo not drawn) | 62.2 | 20.4 | 54.6 | 26.4 | 14.9*
OC1(c2ccccc2)CN(c2ccccc2)C2=[N+]1CCS2 (stereo not drawn) | nt | 83.0 | nt | 88.1 | nt
Cc1ccc(NC(=O)CSc2nnc(-c3cccs3)o2)cc1S(=O)(=O)N1CCCCC1 | nt | 88.7 | nt | 84.1 | nt
CCOC(=O)N1CCN(C(=O)N2CCOCC2)CC1 | 100.4 | 93.2 | 96.1 | 93.3 | 84.4
CCOc1ccc2[nH]c(=O)c(CN(Cc3ccco3)Cc3nnnn3Cc3ccccc3)cc2c1 | 99.2 | 62.2 | 85.5 | 72.2 | 38.1*
c1ccc(-c2oc3ncnc(NCCCn4ccnc4)c3c2-c2ccccc2)cc1 | 80.3 | 17.7 | 38.3 | 25.4 | 28.7*
CCOC(=O)C1=C(N)n2c(s/c(=C/c3ccco3)c2=O)=C(C(=O)OC)C1c1ccco1 (stereo not drawn) | 80.3 | 2.4* | 12.7* | 2.2* | 4.8*
CCOc1ccc(S(=O)(=O)Nc2ccccc2SC)cc1 | 84.8 | 68.0 | 80.2 | 78.3 | 30.5*
COc1ccc(C(=O)Nc2ccccc2C(=O)NC(C(=O)NCc2ccco2)C(C)C)cc1 (stereo not drawn) | 38.5* | 2.0* | 44.2 | 1.2* | 1.2*
O=C(c1ccc(F)cc1)C(CN1CCOCC1)c1ccccc1 (stereo not drawn) | 25.3* | 1.6* | 51.2 | 1.6* | 91.2
COc1ccc(N=c2oc3cc(O)ccc3cc2C(=O)NCC2CCCO2)cc1 (stereo not drawn) | 111.1 | 99.6 | 79.6 | 95.6 | 79.2
OCCCCNCc1ccc(OCc2ccc(Cl)cc2Cl)cc1 | nt | 1.6* | nt | 1.8* | nt
O=C(Nc1ccccc1)c1cc(Cl)nc2ccccc12 | nt | 90.7 | nt | 85.2 | nt
O=C(/C=C/c1cccnc1)c1ccc(NC(=O)c2cccc(Br)c2)cc1 | nt | 3.6* | nt | 5.7* | nt
CC1(C)Cc2c(sc3c2c(=N)n(Cc2ccco2)c(=O)n3CC(=O)Nc2ccc(Cl)cc2)CO1 | 21.8* | nt | 77.9 | nt | 88.4
Cc1ccc2c(Cl)cc(Cl)c(OCC(=O)NCc3ccco3)c2n1 | 87.1 | 52.3 | 82.9 | 57.7 | 51.7
COc1cccc(C(=O)Nc2cccc(-c3nc4ncccc4o3)c2C)c1 | 98.7 | 102.2 | 105.9 | 110.1 | 93.5
NS(=O)(=O)c1ccc(CCNC(=O)Nc2ccc(Cl)c(Cl)c2)cc1 | 108.6 | 66.4 | 67.9 | 72.2 | 19.4*
Cc1c(-c2nnc(SCC(=O)O)n2-c2ccccc2Br)nnn1-c1ccccc1 | nt | 94.2 | nt | 96.1 | nt
O=C(CN1C2=NCCN2c2ccccc21)C12CC3CC(CC(C3)C1)C2 | 96.0 | 47.5 | 51.9 | 60.1 | 34.6*
Cc1nc2ccccc2n1CCc1nc2c3ccccc3nc(SCC(=O)NCc3ccco3)n2n1 | 10.3* | 79.2 | 79.4 | 89.8 | 20.7*

Assay outcomes from PubChem.
